How the values were obtained:
Anthrax toxin receptor 2 = Anthrax toxin receptor 2 (Homo sapiens, UniProt P58335, C178A/R40C); test: Inhibition of AF488-labelled PA binding to AF546- labelled GST-tagged CMG2 R40C/C178A double mutant (unknown origin) expressed in Escherichia coli BL21 DE3 measured after 4 hrs by FRET assay
EA.hy 926 = test: Antimigratory activity in human EAhy926 cells measured at 10 mins interval for 12 hrs by time-lapse transmitted light microscopy
Mus musculus = test: Inhibition of basic fibroblast growth factor-induced corneal angiogenesis in C57BL/6J mouse assessed as decrease in vessel area at 10 mg/kg administered intraperitoneally measured on 6th postoperative day relative to control; type: functional; settings: ip
Procedure, shortened: (§1)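 C57BL/6J mice given 80 ng bFGF slow-release pellets in the cornea about 1.0 mm from the temporal limbus. Compound diluted 5:1 in saline, 10 mg/kg/day ip. Vehicle is DMSO/NMP/Tween/Cremophor in saline. Vessel area compared with vehicle by t-test (vehicle n = 9, treated n = 10). Body weight followed against vehicle-treated mice.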

[1] = Toxicity in C57BL/6J mouse assessed as body weight loss at 10 mg/kg, ip; type: organism-based; settings: in vivo; procedure, shortened: as §1

Anthrax toxin receptor 2, sequence (P58335 whole entry, looked up, stated change not applied): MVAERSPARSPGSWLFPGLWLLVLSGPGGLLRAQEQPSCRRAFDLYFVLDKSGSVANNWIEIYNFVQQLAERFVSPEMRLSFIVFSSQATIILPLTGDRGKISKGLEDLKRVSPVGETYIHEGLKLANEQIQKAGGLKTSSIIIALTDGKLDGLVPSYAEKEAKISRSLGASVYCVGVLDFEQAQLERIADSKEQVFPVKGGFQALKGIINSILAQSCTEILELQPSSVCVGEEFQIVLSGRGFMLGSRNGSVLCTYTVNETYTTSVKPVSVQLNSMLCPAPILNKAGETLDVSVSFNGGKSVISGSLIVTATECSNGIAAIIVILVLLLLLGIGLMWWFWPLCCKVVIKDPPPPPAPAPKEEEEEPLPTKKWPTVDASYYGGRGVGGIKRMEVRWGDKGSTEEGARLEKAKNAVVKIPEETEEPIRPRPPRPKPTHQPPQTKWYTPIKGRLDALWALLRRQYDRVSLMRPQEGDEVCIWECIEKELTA

Work on O=C(OCC(OC(=O)c1ccc(O)c(O)c1O)[C@@H]1O[C@H](OC(=O)c2ccc(O)c(O)c2O)[C@H](OC(=O)c2ccc(O)c(O)c2O)[C@H]1OC(=O)c1ccc(O)c(O)c1O)c1ccc(O)c(O)c1O (single isomer, unassigned) yielded an IC50 (Anthrax toxin receptor 2) of over 10000 nM.
Work on O=C(OC[C@H]1O[C@H](O[C@H]2[C@H](OC(=O)c3cc(O)c(O)c(O)c3)[C@@H](OC(=O)c3cc(O)c(O)c(O)c3)[C@H](OC(=O)c3cc(O)c(O)c(O)c3)O[C@@H]2COC(=O)c2cc(O)c(O)c(O)c2)[C@H](OC(=O)c2cc(O)c(O)c(O)c2)[C@@H](OC(=O)c2cc(O)c(O)c(O)c2)[C@@H]1OC(=O)c1cc(O)c(O)c(O)c1)c1cc(O)c(O)c(O)c1 yielded an IC50 (Anthrax toxin receptor 2) of over 10000 nM.
For O=C(O[C@H]1OC[C@@H](OC(=O)c2ccc(O)c(O)c2O)[C@@H](OC(=O)c2ccc(O)c(O)c2O)[C@H]1OC(=O)c1ccc(O)c(O)c1O)c1ccc(O)c(O)c1O, the IC50 (Anthrax toxin receptor 2) was over 10000 nM.
O=C(OC[C@H]1O[C@H](OC(=O)c2cc(O)c(O)c(O)c2)[C@@H](OC(=O)c2cc(O)c(O)c(O)c2)[C@@H](OC(=O)c2cc(O)c(O)c(O)c2)[C@@H]1OC(=O)c1cc(O)c(O)c(O)c1)c1cc(O)c(O)c(O)c1 showed an IC50 (Anthrax toxin receptor 2) of 100 nM.
O=C(OC[C@H]1OC(O)[C@H](OC(=O)c2cc(O)c(O)c(O)c2)[C@@H](OC(=O)c2cc(O)c(O)c(O)c2)[C@H]1OC(=O)c1cc(O)c(O)c(O)c1)c1cc(O)c(O)c(O)c1 (stereo partly drawn) gave an IC50 (Anthrax toxin receptor 2) of 167 nM.
For O=C(OC[C@H]1O[C@H](O[C@H]2[C@H](OC(=O)c3ccc(O)c(O)c3O)[C@@H](OC(=O)c3ccc(O)c(O)c3O)[C@H](OC(=O)c3ccc(O)c(O)c3O)O[C@@H]2COC(=O)c2ccc(O)c(O)c2O)[C@H](OC(=O)c2ccc(O)c(O)c2O)[C@@H](OC(=O)c2ccc(O)c(O)c2O)[C@@H]1OC(=O)c1ccc(O)c(O)c1O)c1ccc(O)c(O)c1O, the IC50 (Anthrax toxin receptor 2) was 1160 nM.
Work on O=C(OC[C@H]1O[C@@H](OC(=O)c2cc(O)c(O)c(O)c2)[C@H](OC(=O)c2cc(O)c(O)c(O)c2)[C@@H](OC(=O)c2cc(O)c(O)c(O)c2)[C@@H]1OC(=O)c1cc(O)c(O)c(O)c1)c1cc(O)c(O)c(O)c1 [PENTAGALLOYL GLUCOSE] yielded an IC50 (Anthrax toxin receptor 2) of 607 nM.
Molecule O=C(O[C@@H]1OC[C@@H](OC(=O)c2cc(O)c(O)c(O)c2)[C@@H](OC(=O)c2cc(O)c(O)c(O)c2)[C@H]1OC(=O)c1cc(O)c(O)c(O)c1)c1cc(O)c(O)c(O)c1 has an IC50 (Anthrax toxin receptor 2) of over 10000 nM.
With O=C(OC[C@H]1O[C@@H](OC(=O)c2ccc(O)c(O)c2O)[C@@H](OC(=O)c2ccc(O)c(O)c2O)[C@@H](OC(=O)c2ccc(O)c(O)c2O)[C@@H]1OC(=O)c1ccc(O)c(O)c1O)c1ccc(O)c(O)c1O the IC50 (Anthrax toxin receptor 2) was 132 nM.
In the case of O=C(O[C@@H]1OC[C@@H](OC(=O)c2ccc(O)c(O)c2O)[C@@H](OC(=O)c2ccc(O)c(O)c2O)[C@H]1OC(=O)c1ccc(O)c(O)c1O)c1ccc(O)c(O)c1O, the IC50 (Anthrax toxin receptor 2) is reported as over 10000 nM.
For O=C(OC[C@H]1OC(OC(=O)c2ccc(O)c(O)c2O)[C@H](OC(=O)c2ccc(O)c(O)c2O)[C@@H](OC(=O)c2ccc(O)c(O)c2O)[C@@H]1OC(=O)c1ccc(O)c(O)c1O)c1ccc(O)c(O)c1O (stereo partly drawn), the IC50 (Anthrax toxin receptor 2) was 3420 nM.
With O=C(OC[C@H]1O[C@H](O[C@H]2O[C@H](COC(=O)c3cc(O)c(O)c(O)c3)[C@@H](OC(=O)c3cc(O)c(O)c(O)c3)[C@H](OC(=O)c3cc(O)c(O)c(O)c3)[C@H]2OC(=O)c2cc(O)c(O)c(O)c2)[C@@H](OC(=O)c2cc(O)c(O)c(O)c2)[C@@H](OC(=O)c2cc(O)c(O)c(O)c2)[C@@H]1OC(=O)c1cc(O)c(O)c(O)c1)c1cc(O)c(O)c(O)c1 the IC50 (Anthrax toxin receptor 2) was over 10000 nM.
O=C(OC[C@H]1O[C@H](OC(=O)c2ccc(O)c(O)c2O)[C@@H](OC(=O)c2ccc(O)c(O)c2O)[C@@H](OC(=O)c2ccc(O)c(O)c2O)[C@@H]1OC(=O)c1ccc(O)c(O)c1O)c1ccc(O)c(O)c1O showed an IC50 (Anthrax toxin receptor 2) of over 10000 nM.
O=C(OC[C@H]1O[C@@H](OC(=O)c2cc(O)c(O)c(O)c2)[C@@H](OC(=O)c2cc(O)c(O)c(O)c2)[C@@H](OC(=O)c2cc(O)c(O)c(O)c2)[C@@H]1OC(=O)c1cc(O)c(O)c(O)c1)c1cc(O)c(O)c(O)c1 showed an IC50 (Anthrax toxin receptor 2) of 58 nM, an IC50 (EA.hy 926) of 365 to 400 nM and an inhibition in vivo at 10 mg/kg (Mus musculus) of 20%. The Activity [1] was “Non-Toxic”.
Work on O=C(OC[C@H]1O[C@H](O[C@H]2O[C@H](COC(=O)c3ccc(O)c(O)c3O)[C@@H](OC(=O)c3ccc(O)c(O)c3O)[C@H](OC(=O)c3ccc(O)c(O)c3O)[C@H]2OC(=O)c2ccc(O)c(O)c2O)[C@@H](OC(=O)c2ccc(O)c(O)c2O)[C@@H](OC(=O)c2ccc(O)c(O)c2O)[C@@H]1OC(=O)c1ccc(O)c(O)c1O)c1ccc(O)c(O)c1O yielded an IC50 (Anthrax toxin receptor 2) of over 10000 nM.

— ChEMBL document CHEMBL4387713, “Galloyl Carbohydrates with Antiangiogenic Activity Mediated by Capillary Morphogenesis Gene 2 (CMG2) Protein Binding” (J Med Chem, 2019)
